In the library only some 2.2% were active in any assay of this set; here they are far more common.
HCV NS3 hel inh – inhibitors of Hepatitis C virus NS3 helicase. NS3 helicase DNA unwinding, Cy5 molecular beacon fluorescence. inhibition, % at 10.9 µM. 290,000 tested, 0.56% active. AID 1800;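 active = inhibition above the mean of all tested compounds plus 3 SD, set per campaign, cut at about 35% in these data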
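Control set: DMSO versus 110 µM thioflavine S; Material: NS3 helicase fragment of HCV; Measured by: Cy5 fluorescence at 0 and 60 min, beacon hairpin quenching; Read-out basis: percent inhibition from t60/t0 fluorescence ratio; Times: reaction time 60 min, 25 °C; Repeats: single replicate; Compound dosing: single dose, 10.9 µM nominal final, DMSO 0.8% final.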
GPR7 antagonist – blocks human GPR7 receptor signaling; inhibition, % at 4.4 µM; 290,000 tested, 1.1% active; GPR7-expressing cells, fluorescence antagonist assay; P48145; in the data active = inhibition above about 16%, passing the limit was not always enough;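 note: cells stimulated with the agonist NPW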
DNA FID counter-1 – displaces DNA intercalator in HCV helicase counter-screen; 290,000 tested, 0.17% active; DNA fluorescent intercalator displacement, fluorescence; AID 1845; inhibition, % at 7.9 µM;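 note: higher means more ethidium bromide displaced from hairpin DNA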
GRK2 aptamer HTS – inhibitors of human GRK2 displacing RNA aptamer | inhibition of aptamer binding, % at 10 µM | AID 488847 | P25098 | bead flow cytometry, FAM-aptamer displacement from GRK2 | 330,000 tested, 0.59% active;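 active = inhibition of aptamer binding above 40%, roughly 3 SD of noise, on plates passing a quality check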;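 note: median bead fluorescence of bound FAM aptamer so fluorescent compounds give negative values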
Target sequence (P25098 whole entry, looked up): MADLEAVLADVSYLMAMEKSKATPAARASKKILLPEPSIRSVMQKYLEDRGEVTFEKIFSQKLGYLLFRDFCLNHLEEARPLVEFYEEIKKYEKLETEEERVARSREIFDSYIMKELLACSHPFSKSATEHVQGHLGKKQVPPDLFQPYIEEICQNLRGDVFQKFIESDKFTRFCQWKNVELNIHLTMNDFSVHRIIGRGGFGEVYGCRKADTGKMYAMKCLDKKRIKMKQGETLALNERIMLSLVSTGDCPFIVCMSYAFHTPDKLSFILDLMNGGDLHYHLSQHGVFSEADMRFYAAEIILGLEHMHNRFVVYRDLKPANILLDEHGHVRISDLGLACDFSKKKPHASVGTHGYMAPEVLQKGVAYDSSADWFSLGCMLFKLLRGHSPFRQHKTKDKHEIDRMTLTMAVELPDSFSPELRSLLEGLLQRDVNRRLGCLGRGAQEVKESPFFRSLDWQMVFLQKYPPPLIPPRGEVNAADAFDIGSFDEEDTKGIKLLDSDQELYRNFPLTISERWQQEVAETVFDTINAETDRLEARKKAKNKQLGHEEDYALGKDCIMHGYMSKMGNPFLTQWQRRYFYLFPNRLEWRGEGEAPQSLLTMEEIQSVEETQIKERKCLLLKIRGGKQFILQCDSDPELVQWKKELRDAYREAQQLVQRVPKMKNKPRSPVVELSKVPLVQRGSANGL
DAGLB inhibitor – diacylglycerol lipase beta (human) inhibition; HEK293T DAGLB membrane lysate, EnzChek fluorogenic substrate; inhibition, % at 5.17 µM; 340,000 tested, 0.059% active; AID 504411; Q8NCG7; in the data active = inhibition above about 34%
core dimer inh – HCV core protein dimerization inhibition. TR-FRET GST/Flag-core106 dimerization, 1536-well. inhibition, % at 5 µM. 300,000 tested, 0.33% active. AID 1899;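 active = inhibition above the mean of all tested compounds plus 3 SD, set per screening campaign, cut at about 45% in these data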
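Assay system – GST-tagged and Flag-tagged HCV core protein residues 1-106 · Quantity – core106 proteins, GST 13.5 nM and Flag 17 nM · Benchmarks – unlabelled core106 and no-GST-core106 wells · Read-out basis – percent inhibition of core106 dimerization signal · Detection – time-resolved FRET, ex 340 nm, em 617 and 671 nm · Schedule – 4 h at 22.5 °C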
NS3 hel confirm – HCV NS3 helicase inhibition, confirmation assay; shares compounds with HCV NS3 hel inh; NS3 helicase DNA unwinding, Cy5 molecular beacon fluorescence; inhibition, % at 10.9 µM; 1,600 tested, 31% active;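 active = inhibition above the mean of all tested compounds plus 3 SD, cutoff set per campaign, cut at about 36% in these data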
DNA FID counter-2 – displaces DNA intercalator in HCV helicase counter-screen | shares compounds with HCV NS3 hel inh | DNA fluorescent intercalator displacement, fluorescence | inhibition, % at 7.9 µM | 1,600 tested, 4% active;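 note: higher means more displacement of ethidium bromide from the DNA hairpin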
Of the large screens only hits and unclear results are named; the others gave an inactive call (follow-up assays come after a bar, where shown). Cut-off read from the data, not from the text of the source, unless noted: active = inhibition above about 37%; inactive = the rest.

O=C1/C(=C\c2ccco2)CCC/C1=C\c1ccco1	HCV NS3 hel inh 48 | NS3 hel confirm inactive | DNA FID counter-2 inactive
COC(=O)/C(C(C)=O)=C(\C=C\N(C)C)N(C)C	none
CN(C)c1ccc(C(=S)N2CCN(c3ccc([N+](=O)[O-])cc3)CC2)cc1	none
COc1ccc([N+](=O)[O-])cc1N(CC(O)CN(C)C)S(=O)(=O)c1ccc(C)cc1 (stereo unspecified)	none
CCOc1ccc(CCNC(=O)C2CCN(c3nnc(-n4cccc4)s3)CC2)cc1	none
O=C(/C=C/c1ccco1)N(Cc1ccc(Cl)cc1)C1CCS(=O)(=O)C1 (stereo unspecified)	HCV NS3 hel inh 42.1 | NS3 hel confirm inactive | DNA FID counter-2 inactive
CCCOc1ccc(C2C(C(=O)c3ccc(C)o3)=C(O)C(=O)N2Cc2ccco2)cc1 (stereo unspecified)	HCV NS3 hel inh 71.3 | NS3 hel confirm 97.9 | DNA FID counter-2 inactive
Cc1cc(N2C(=O)C(O)=C(C(=O)c3cc4ccccc4o3)C2c2ccc(Br)cc2)no1 (stereo unspecified)	HCV NS3 hel inh 42.0 | NS3 hel confirm 121.8 | DNA FID counter-2 inactive
COc1ccc(/C=C2\SC(=S)N(NS(=O)(=O)c3ccc(C)cc3)C2=O)c(OC)c1	HCV NS3 hel inh 111 | NS3 hel confirm 80 | DNA FID counter-2 inactive
Cc1ccc(S(=O)(=O)NC(=O)COc2ccc(Cl)cc2Cl)cc1	none
O=C(CCN1C(=O)/C(=C\c2cccc(Br)c2)SC1=S)N1CCOCC1	none
COC(=O)c1ccc(-n2c(C)cc(/C=N/Nc3nc(C)cc(=O)[nH]3)c2C)cc1	HCV NS3 hel inh 38 | NS3 hel confirm inactive | DNA FID counter-2 inactive
O=C(O)c1cc(N2N=C(C(F)(F)F)/C(=C/C=C/c3ccco3)C2=O)ccc1Cl	HCV NS3 hel inh 61 (no result: GRK2 aptamer HTS, core dimer inh) | NS3 hel confirm 80 | DNA FID counter-2 71
O=C(CCC1CCN(Cc2ccc(Cl)cc2)CC1)NC1CC1	HCV NS3 hel inh 36.2 | NS3 hel confirm inactive | DNA FID counter-2 inactive
Nc1nnc(-c2cccnc2)s1	none
Cc1c(NC(=O)c2nn3c(C(F)(F)F)cc(-c4ccccc4)nc3c2Cl)c(=O)n(-c2ccccc2)n1C	HCV NS3 hel inh 36.8 | NS3 hel confirm inactive | DNA FID counter-2 inactive
O=C(C1CC(=O)N(c2ccccc2)C1)N1CCN(c2ccc(F)cc2)CC1 (stereo unspecified)	none
Cc1nnc(SCC2=C(C(=O)O)N3C(=O)C(NC(=O)c4cc(F)c(F)cc4Cl)C3SC2)s1 (stereo unspecified)	HCV NS3 hel inh 36 | NS3 hel confirm inactive | DNA FID counter-2 inactive
CN1C(=O)C(Cl)(Cl)C(=O)c2ccccc21	HCV NS3 hel inh 53 (no result: GRK2 aptamer HTS, core dimer inh) | NS3 hel confirm inactive | DNA FID counter-2 inactive
COc1cccc(-c2nc(-c3ccccc3)c(-c3ccccc3)[nH]2)c1OCC(=O)O	HCV NS3 hel inh 45.6 (no result: core dimer inh) | NS3 hel confirm 64.4 | DNA FID counter-2 inactive
CCC(=O)N1c2ccc(S(=O)(=O)CCC(=O)NC3CCCC3)cc2CC1C (stereo unspecified)	none
CC(c1ccccc1)N1C(=O)c2ccc(C(=O)NCc3cccnc3)cc2C1=O (stereo unspecified)	none
Cc1c(CN2CCC(n3nccc3NC(=O)C3CCOC3)CC2)[nH]c2ccccc12 (stereo unspecified)	none (no result: core dimer inh)
CC(C)c1ccc(/C=C/c2[nH]c(=O)[nH]c(=O)c2[N+](=O)[O-])cc1	HCV NS3 hel inh 56 | NS3 hel confirm 53 | DNA FID counter-2 inactive
C=CCn1c(=O)c(C(=O)NC(C)c2ccccc2)c(O)c2ccccc21 (stereo unspecified)	none
O=C(Nc1ccccc1)c1cccc(N2C(=O)C3C4C=CC(C5CC45)C3C2=O)c1 (stereo unspecified)	none
C=CCC[C@H](Cc1ccc(F)cc1)C(=O)OC[C@H](Cc1c[nH]c2ccccc12)NC(=O)[C@@H](CC=C)CC(=O)NCCO	none (no result: HCV NS3 hel inh, GPR7 antagonist, DNA FID counter-1, core dimer inh)
CCOc1ccc(S(=O)(=O)N/N=C(\C)C2CCCCC2)cc1	HCV NS3 hel inh 43.0 | NS3 hel confirm inactive | DNA FID counter-2 inactive
Cc1ccc([C@H]2N[C@]3(CCCN(Cc4ccc(F)cc4)C3=O)[C@H]3C(=O)N(Cc4ccccc4)C(=O)[C@@H]23)cc1	none (no result: HCV NS3 hel inh, GPR7 antagonist, DNA FID counter-1, GRK2 aptamer HTS, core dimer inh)
COc1ccc(C2c3ccc(O)cc3Oc3ncn4nc(-c5ccccn5)nc4c32)cc1OC (stereo unspecified)	none
Cc1cc2c(n1-c1ccc(C(=O)O)cc1)CCCCC2	HCV NS3 hel inh 54, GRK2 aptamer HTS 68 (no result: DAGLB inhibitor, core dimer inh) | NS3 hel confirm 71 | DNA FID counter-2 inactive
Cn1cccc1Cc1nnc(SCC(=O)NCc2ccco2)n1CCc1ccccc1	HCV NS3 hel inh 36.3 | NS3 hel confirm inactive | DNA FID counter-2 inactive
COc1ccc(C2=NN(C(=O)CCCC(=O)O)C(c3cn(-c4ccccc4)nc3-c3ccccc3)C2)cc1 (stereo unspecified)	HCV NS3 hel inh 46 | NS3 hel confirm 43 | DNA FID counter-2 inactive
CCC(C)CCN1C(Nc2ccccc2)=NC[C@@H]1CC(C)C (stereo partly specified)	none
CCOC(=O)C1(C)C=C(Nc2ccc(O)cc2)C(=O)N1c1ccc(O)cc1 (stereo unspecified)	HCV NS3 hel inh 37.8 | NS3 hel confirm inactive | DNA FID counter-2 inactive
C#CCOCCOCCOCCNc1nc(N2CCN(C(=O)[C@H](CCCCN)n3cc([C@@H](N)CO)nn3)CC2)nc(N2CCN(C(=O)[C@H](Cc3cc4ccccc4[nH]3)n3cc([C@@H](N)CO)nn3)CC2)n1	none (no result: HCV NS3 hel inh, GPR7 antagonist, DNA FID counter-1, DAGLB inhibitor)
CCOc1ccccc1N1C(=O)CC(N(O)c2ccccc2)C1=O (stereo unspecified)	none
O=C(Nc1cccc(-n2cnnn2)c1)c1ccccc1Br	HCV NS3 hel inh 53 | NS3 hel confirm inactive | DNA FID counter-2 inactive
Cc1cc(SCC(=O)N2c3ccccc3NC(=O)CC2C)nc2ccccc12 (stereo unspecified)	none (no result: HCV NS3 hel inh, GPR7 antagonist, DNA FID counter-1, GRK2 aptamer HTS, core dimer inh)
O=C(O)Cc1ccc(NS(=O)(=O)c2ccc3c(c2)OCCO3)cc1	none (no result: HCV NS3 hel inh, GPR7 antagonist, DNA FID counter-1, GRK2 aptamer HTS, core dimer inh)
Cc1cc(-c2csc(NC(=O)c3ccccc3C(F)(F)F)n2)c(C)n1Cc1ccccc1	HCV NS3 hel inh 49.8 | NS3 hel confirm inactive | DNA FID counter-2 inactive
COc1cccc(N2CCN(C(=O)CCNS(=O)(=O)c3ccc4c(c3)c(=O)n(C)c(=O)n4C)CC2)c1	none
CCCCOc1ccc(N2C(=O)CC(N(O)c3ccccc3)C2=O)cc1 (stereo unspecified)	HCV NS3 hel inh 37 | NS3 hel confirm inactive | DNA FID counter-2 inactive
CC1(C)C(=O)Nc2ccccc2N1C(=O)Cn1ncc(Cl)c(Cl)c1=O	HCV NS3 hel inh 47 | NS3 hel confirm inactive | DNA FID counter-2 inactive
O=C(CN1CCSC1=O)N1CCN(S(=O)(=O)c2ccccc2)CC1	none (no result: HCV NS3 hel inh, GPR7 antagonist, DNA FID counter-1, core dimer inh)
CC(C)c1ccc(N(C(=O)CNC(=O)c2ccco2)C(C(=O)NC2CCCC2)c2ccncc2)cc1 (stereo unspecified)	none
O=C(O)CCCN1C(=O)/C(=C\c2ccco2)SC1=S	HCV NS3 hel inh 39 (no result: GRK2 aptamer HTS, core dimer inh) | NS3 hel confirm inactive | DNA FID counter-2 inactive
COc1cccc(-c2ccc3c(c2)O[C@@H](CN(C)C(=O)C2CCOCC2)[C@H](C)CN([C@H](C)CO)S3(=O)=O)c1	none (no result: HCV NS3 hel inh, GPR7 antagonist, DNA FID counter-1, GRK2 aptamer HTS, core dimer inh)
COc1ccccc1N1CCN(S(=O)(=O)c2ccc3c(c2)NC(=O)C(C)S3)CC1 (stereo unspecified)	none
